Data as given in publication PMC3558982 (Chemical science (Royal Society of Chemistry : 2010), 2013).
Like-named read-outs stand apart in the source and are kept apart here.

Legend:
Ddp1 = conditions: 30 minutes at 37 °C; ref 22c; cited from earlier work
Ddp1 phosphohydrolase = Ddp1 phosphohydrolase (Saccharomyces cerevisiae, UniProt Q99321); assay: Inhibition of His-Ddp1 mediated Ap5A hydrolysis; assay type: biochemical, yeast; conditions: for inhibition profile of Ddp1 mediated Ap5A hydrolysis (in words): compared with 5PP-IP5, Figures 5b and S4
Ddp1 phosphohydrolase, sequence (Q99321 whole entry): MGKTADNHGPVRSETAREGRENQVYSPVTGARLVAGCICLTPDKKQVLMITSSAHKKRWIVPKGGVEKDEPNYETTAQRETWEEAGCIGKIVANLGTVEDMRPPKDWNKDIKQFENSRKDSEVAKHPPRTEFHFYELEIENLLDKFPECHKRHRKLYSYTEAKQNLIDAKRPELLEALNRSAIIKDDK

[1] = 1H and 31P NMR titration in D2O; assay type: physicochemical; conditions: D2O with 140mM K+, 10mM Na+, 1mM Mg2+, room temperature
[2] = Stability in aqueous solution at room temperature; assay type: physicochemical; conditions: for decomposition in aqueous solution: neutral pH, 40 days at room temperature
protein kinase Akt = protein kinase Akt (Homo sapiens, UniProt P31749); assay: Inhibition of Akt phosphorylation at threonine 308 by PDK1; assay type: biochemical
protein kinase Akt, sequence (P31749 whole entry): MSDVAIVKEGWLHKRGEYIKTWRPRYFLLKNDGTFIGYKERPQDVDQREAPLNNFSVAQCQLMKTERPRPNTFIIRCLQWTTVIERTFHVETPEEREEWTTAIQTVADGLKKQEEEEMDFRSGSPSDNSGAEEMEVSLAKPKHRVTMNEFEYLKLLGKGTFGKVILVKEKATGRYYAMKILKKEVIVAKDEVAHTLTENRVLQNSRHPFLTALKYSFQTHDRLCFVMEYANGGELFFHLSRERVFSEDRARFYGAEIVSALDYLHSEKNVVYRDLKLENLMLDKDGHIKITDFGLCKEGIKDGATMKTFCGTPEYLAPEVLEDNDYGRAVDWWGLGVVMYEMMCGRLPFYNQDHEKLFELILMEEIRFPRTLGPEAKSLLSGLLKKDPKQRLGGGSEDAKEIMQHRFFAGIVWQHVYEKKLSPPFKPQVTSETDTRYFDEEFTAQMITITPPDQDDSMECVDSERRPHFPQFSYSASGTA
Method in brief: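 Akt Thr308 phosphorylation was detected by Western blot with a phosphospecific antibody, with a total-Akt blot as loading control. IC50 was determined in three independent experiments.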

Compound	hydrolysis by Ddp1 (Ddp1)	inhibition profile of Ddp1 mediated Ap5A hydrolysis (in words) (Ddp1 phosphohydrolase)	pD of ring inversion (conformational change) [1]	decomposition in aqueous solution [2]	other results
O=P(O)(O)OC1[C@@H](OP(=O)(O)O)[C@@H](OP(=O)(O)O)C(OP(=O)(O)OP(=O)(O)O)[C@H](OP(=O)(O)O)[C@H]1OP(=O)(O)O (stereo partly shown) [1PP-IP5]	completely hydrolysed to IP6				
O=P(O)(O)CP(=O)(O)O[C@H]1[C@H](OP(=O)(O)O)[C@@H](OP(=O)(O)O)[C@@H](OP(=O)(O)O)[C@@H](OP(=O)(O)O)[C@@H]1OP(=O)(O)O [5PCP-IP5]		very similar inhibition profiles	~8.8	no signs of decomposition	decomposition at low or high pD ([2]; pD 2.0 or 13.0, 40 days at room temperature): no detectable decomposition; IC50 (protein kinase Akt; read-out: IC50, inhibition of Akt phosphorylation at threonine 308, purified inactive Akt and activated PDK1, three independent experiments): 129 nM
O=P(O)(O)CP(=O)(O)O[C@@H]1[C@@H](OP(=O)(O)O)[C@H](OP(=O)(O)O)[C@H](O)[C@H](OP(=O)(O)O)[C@H]1OP(=O)(O)O [5PCP-IP4]		very similar inhibition profiles		no signs of decomposition	
O=P(O)(O)OC1C(OP(=O)(O)O)C(OP(=O)(O)O)C(OP(=O)(O)O)C(OP(=O)(O)O)C1OP(=O)(O)O (stereo not shown) [IP6, inositol hexakisphosphate, reference compound]					IC50 in Ddp1 Ap5A hydrolysis relative to 5PP-IP5 (Ddp1 phosphohydrolase; data not shown): more than ten times higher
O=P(O)(O)O[C@H]1[C@@H](OP(=O)(O)O)[C@H](OP(=O)(O)O)[C@@H](OP(=O)(O)OP(=O)(O)O)[C@H](OP(=O)(O)O)[C@H]1OP(=O)(O)O [5PP-IP5, reference compound]	no signs of hydrolysis		~8.8		IC50 (Ddp1 phosphohydrolase): 2500 nM; IC50 (protein kinase Akt): 217 nM
